Data set [1] is described as follows: Antiproliferative activity against human PC3 cells after 48 hrs by SRB assay. Format: functional. The following applies: PC-3, 48 h. In short, it runs like this: (§1)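 Cells grown in RPMI 1640 with 5% FBS, with penicillin/streptomycin in experimental cultures. Exposed in triplicate to 0.25, 2.5, 25 and 250 µg/mL in DMSO/RPMI for 48 h at 37 °C under 5% CO2. Plates were TCA-fixed before (T0) and after treatment, then stained with sulforhodamine B and read at 540 nm. GI50 was obtained by non-linear regression against untreated growth. Doxorubicin served as positive control.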
A general note: Sulforhodamine B stains cellular protein and so reports cell mass.

Data set [2] is described as follows: Antiproliferative activity against human OVCAR3 cells after 48 hrs by SRB assay. It is filed as functional. The following applies: OVCAR-3, 48 h. An outline of the steps: as §1
A short description of data set [3]: Antiproliferative activity against human NCI-H460 cells after 48 hrs by SRB assay. It is filed as functional. The following applies: NCI-H460, 48 h. An outline of the steps:
as §1

Data set [4] is described as follows: Cytotoxicity against African green monkey Vero cells after 48 hrs by SRB assay. It is filed as toxicity, cell-based. The settings on record: chlorocebus sabaeus. In short, it runs like this: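 Vero (ATCC CCL81) cells grown in DMEM with 10% FBS and gentamicin at 37°C, 5% CO2. Cells exposed in triplicate to 1000, 500, 100, 10, 1 and 0.1 µg/mL, with untreated cells as control. Viability read by sulforhodamine B colorimetry. CC50 is the concentration giving 50% cytotoxicity.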

Data set [5] is described as follows: Antiproliferative activity against human NCI/ADR-RES cells after 48 hrs by SRB assay. It is filed as functional. An outline of the steps:
as §1

Data set [6] is described as follows: Selectivity index, ratio of CC50 for Herpes simplex type I KOS infected African green monkey Vero cells to EC50 for Herpes simplex virus type 1 KOS. It is filed as toxicity, cell-based. The following applies: Herpes simplex virus type 1 KOS infected Vero cells, read-out: Ratio CC50/EC50. In short, it runs like this:
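SI calculated as CC50/EC50. CC50 is the 50% cytotoxic concentration on Vero cells by sulforhodamine B, tested in triplicate from 0.1 to 1000 µg/mL. EC50 is the concentration protecting 50% of cells against HSV-1, with acyclovir as HSV-1 standard and drug-free cells as control.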

Data set [7] is described as follows: Antiproliferative activity against human 786-0 cells after 48 hrs by SRB assay. Format: functional. The following applies: 786-0, 48 h. In short, it runs like this:
as §1

A further data set deals with Human alphaherpesvirus 1. As to the kind of experiment: Antiviral activity against Herpes simplex type I KOS. The settings on record: Human alphaherpesvirus 1, KOS. Format: functional.
Data set [8] in a line: Antiproliferative activity against human U251 cells after 48 hrs by SRB assay. Format: functional. The settings on record: U-251, 48 h. An outline of the steps:
as §1

The nature of data set [9]: Antiproliferative activity against human MCF7 cells after 48 hrs by SRB assay. It is filed as functional. The settings on record: MCF7, 48 h. In short, it runs like this:
as §1

Data set [10] can be described thus: Antiproliferative activity against human HT-29 cells after 48 hrs by SRB assay. The following applies: HT-29, 48 h. It is filed as functional. An outline of the steps:
as §1

Data set [11] in a line: Antiproliferative activity against human UACC62 cells after 48 hrs by SRB assay. Format: functional. The settings on record: UACC-62, 48 h. An outline of the steps: as §1
For data set [12], the system named is 786-0. The data set can be described thus: Induction of apoptosis in human 786-0 cells assessed as necrotic cells at 25 uM after 24 hrs by Annexin V/7-AAD staining based flow cytometry. It is filed as functional. An outline of the steps:
(§2)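 786-0 cells seeded at 3×10^4 cells/mL and grown 24 h at 37 °C under 5% CO2. Exposed to 25 µM in DMSO/RPMI for 15, 18 or 24 h against DMSO vehicle. Results are mean ± standard error from three experiments in triplicate.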

The nature of data set [13]: Cytotoxicity against human 786-0 cells after 48 hrs by SRB assay. It is filed as functional. The settings on record: 786-0, 48 h. In short, it runs like this:
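Sulforhodamine B assay in RPMI 1640 with 5% FBS. Triplicate exposures to 0.25–250 µg/mL in DMSO/RPMI for 48 h at 37 °C under 5% CO2. T0 and treated plates were fixed with 50% TCA and absorbance read at 540 nm. Parameters: TGI is total growth inhibition; LC50 is the concentration killing 50% of cells. Doxorubicin served as control.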

The subject of data set [14] is 786-0. As to the kind of experiment: Induction of apoptosis in human 786-0 cells assessed as late apoptotic or necrotic cells at 25 uM after 18 hrs by 7-AAD staining based flow cytometry. It is filed as functional. In short, it runs like this: as §2
For orientation: A flow cytometer gives signals particle by particle.

Data set [15] deals with 786-0. As to the kind of experiment: Induction of apoptosis in human 786-0 cells assessed as necrotic cells at 25 uM after 18 hrs by Annexin V/7-AAD staining based flow cytometry. It is filed as functional. In short, it runs like this:
as §2

Data set [16] can be described thus: Cell cycle arrest in human 786-0 cells assessed as accumulation at G2/M phase at 12.5 uM after 24 hrs by propidium iodide staining-based flow cytometry (Rvb=36.5+/-1.1%). It is filed as functional. An outline of the steps: (§3)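 786-0 cells seeded at 3×10^4 cells/mL and grown 24 h, then serum-starved 24 h to synchronise. Treated in DMSO/RPMI for 24 h alongside DMSO vehicle and colchicine control. 1×10^5 cells in PBS were stained with propidium iodide for 20 min in the dark at room temperature, then analysed by flow cytometry. Results are mean ± standard error % cells from three experiments in triplicate; ANOVA/Tukey.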

Data set [17] deals with 786-0. As to the kind of experiment: Induction of apoptosis in human 786-0 cells assessed as necrotic cells at 25 uM after 15 hrs by Annexin V/7-AAD staining based flow cytometry. It is filed as functional. An outline of the steps: as §2
Data set [18] can be described thus: Cell cycle arrest in human 786-0 cells assessed as accumulation at G1 phase at 12.5 uM after 24 hrs by propidium iodide staining-based flow cytometry (Rvb=47.1+/-1%). Format: functional. An outline of the steps: as §3
Data set [19] is described as follows: Cell cycle arrest in human 786-0 cells assessed as accumulation at S phase at 6.25 uM after 24 hrs by propidium iodide staining-based flow cytometry (Rvb=12.6+/-0.7%). Format: functional. In short, it runs like this: as §3
Data set [20] can be described thus: Cell cycle arrest in human 786-0 cells assessed as accumulation at G2/M phase at 6.25 uM after 24 hrs by propidium iodide staining-based flow cytometry (Rvb=36.5+/-1.1%). Format: functional. In short, it runs like this:
as §3

Data set [21] has as its system 786-0. The data set can be described thus: Induction of apoptosis in human 786-0 cells assessed as late apoptotic or necrotic cells at 25 uM after 15 hrs by 7-AAD staining based flow cytometry. It is filed as functional. In short, it runs like this: as §2
Data set [22] can be described thus: Cell cycle arrest in human 786-0 cells assessed as accumulation at sub-G1 phase at 12.5 uM after 24 hrs by propidium iodide staining-based flow cytometry (Rvb=3.7+/-0.9%). It is filed as functional. An outline of the steps:
as §3

Data set [23] can be described thus: Cell cycle arrest in human 786-0 cells assessed as accumulation at S phase at 12.5 uM after 24 hrs by propidium iodide staining-based flow cytometry (Rvb=12.6+/-0.7%). It is filed as functional. An outline of the steps: as §3
The nature of data set [24]: Cell cycle arrest in human 786-0 cells assessed as accumulation at sub-G1 phase at 6.25 uM after 24 hrs by propidium iodide staining-based flow cytometry (Rvb=3.7+/-0.9%). It is filed as functional. An outline of the steps:
as §3

The test system of data set [25] is 786-0. The data set can be described thus: Induction of apoptosis in human 786-0 cells assessed as late apoptotic or necrotic cells at 25 uM after 24 hrs by 7-AAD staining based flow cytometry. Format: functional. In short, it runs like this:
as §2

Data set [26] in a line: Cell cycle arrest in human 786-0 cells assessed as accumulation at G1 phase at 6.25 uM after 24 hrs by propidium iodide staining-based flow cytometry (Rvb=47.1+/-1%). It is filed as functional. An outline of the steps: as §3
Data set [27] is described as follows: Cell cycle arrest in human 786-0 cells assessed as accumulation at G2/M phase at 1.25 uM after 24 hrs by propidium iodide staining-based flow cytometry (Rvb=36.5+/-1.1%). It is filed as functional. An outline of the steps: as §3
Data set [28] in a line: Cell cycle arrest in human 786-0 cells assessed as accumulation at sub-G1 phase at 1.25 uM after 24 hrs by propidium iodide staining-based flow cytometry (Rvb=3.7+/-0.9%). It is filed as functional. In short, it runs like this: as §3
Data set [29] is described as follows: Cell cycle arrest in human 786-0 cells assessed as accumulation at G1 phase at 1.25 uM after 24 hrs by propidium iodide staining-based flow cytometry (Rvb=47.1+/-1%). It is filed as functional. In short, it runs like this:
as §3

Data set [30] is described as follows: Cell cycle arrest in human 786-0 cells assessed as accumulation at S phase at 1.25 uM after 24 hrs by propidium iodide staining-based flow cytometry (Rvb=12.6+/-0.7%). It is filed as functional. An outline of the steps:
as §3

As usually defined, the GI50 is the concentration at which growth is held to half of that of the control. For orientation: EC50 means the midpoint of the concentration-response curve. `O=C(NN1C(=O)CSC1c1ccccc1)c1cc2c([nH]c3ccccc32)c(-c2ccccc2)n1` (centres undefined): the GI50 is 7.23 µM in data set [1]; 1.58 µM in data set [2]; above 100 µM in data set [3]; 18.4 µM in data set [5]; above 100 µM in data set [7]; 0.25 µM in data set [8]. Moreover, the results for the GI50 in [9], in [10] and in [11] were 19.1 µM, above 100 µM and 80.4 µM, respectively. The compound further had a CC50 at 48 h in data set [4] of 506 µM. For the same compound, the selectivity ratio in data set [6] is 235. In addition, the response with Human alphaherpesvirus 1 was half-maximal at 2.15 µM (EC50).
By TGI is commonly meant the concentration giving total growth inhibition. For `CN(C)c1ccc(-c2nc(C(=O)N/N=C3/NC(=O)CS3)cc3c2[nH]c2ccccc23)cc1`, the Activity in the data set on 786-0 [12] was 38.7%; in the data set on 786-0 [14], 34.7%; with 786-0 [15], 34.4%; in data set [16], 31.8%; with 786-0 [17], 3.6%; in [18] it was 40.5%. Further, the Activity was 11.9% in data set [19]; 37% in data set [20]; 3.9% in the data set with 786-0 [21]; 15.3% in data set [22]; 12.4% in data set [23]; 2.3% in [24]. Besides, the Activity in the data set with 786-0 [25] is 36.6%; in data set [26] it was 48.7%. For the same compound, in [13], the TGI was 13 µM. Also, the CC50 in data set [13] (read-out: LC50 (the source's name)) amounted to 105 µM. The GI50 was 1.27 µM in data set [2]; 1.44 µM in data set [3]; 0.48 µM in [5]; 1.6 µM in data set [7]; 2.93 µM in [9]; 5.04 µM in [10]. For the same compound, the CC50 at 48 h in [4] turned out to be 1740 µM. The selectivity ratio in data set [6] is 18. In the data set with Human alphaherpesvirus 1, the EC50 stood at 96.8 µM.
With `O=C(NN1C(=O)CSC1c1ccccc1Cl)c1cc2c([nH]c3ccccc32)c(-c2ccccc2)n1` (centres undefined), the GI50 in data set [1], in data set [2], in data set [3], in data set [5], in data set [7] and in [8] was above 100 µM in each case. For the same compound, the GI50 in data set [9], in data set [10] and in data set [11] was above 100 µM in each case.
On to `COc1cc2c(c(OC)c1OC)-c1ccc(OC)c(=O)cc1[C@@H](NC(C)=O)CC2`, for which the Activity in [27] stood at 61.7%; in data set [28], 9%; in data set [29], 18.3%; in data set [30], 11%.
Regarding `O=C(NN1C(=O)CSC1c1cccs1)c1cc2c([nH]c3ccccc32)c(-c2ccccc2)n1` (centres undefined), the GI50 in data set [1], in [2], in [3], in data set [5], in data set [7] and in [8] was above 100 µM in each case. Further, the GI50 in data set [9], in data set [10] and in [11] was above 100 µM each time.
For `CN(C)c1ccc(-c2nc(C(=O)N/N=C3\SCC(=O)N3c3ccccc3)cc3c2[nH]c2ccccc23)cc1`, the GI50 in [2] is above 100 µM; in data set [3], 17.9 µM; in [5], 35.4 µM; in [7], 3.97 µM; in [8] it was 12.5 µM; in data set [9] it was 15 µM. In data set [10], this compound came in with a GI50 of 38.1 µM. For the same compound, the CC50 at 48 h in data set [4] was 817 µM. The selectivity ratio in data set [6] was determined as 16.4. For the same compound, in the data set with Human alphaherpesvirus 1, a half-maximal effect (EC50) was put at 50 µM.
Take `O=C(NN1C(=O)CSC1c1ccccc1)c1cc2c([nH]c3ccccc32)c(-c2ccccc2F)n1` (centres undefined): the GI50 in data set [2] is 0.73 µM; in data set [3] it was above 100 µM; in data set [5] it was above 100 µM; in data set [7] it was above 100 µM; in data set [8], 84.1 µM; in [9], 63.1 µM. In addition, the GI50 in [10] was above 100 µM. Besides, in [4], the CC50 at 48 h amounted to 637 µM. Further, the selectivity ratio in data set [6] came to 21. It took 30.3 µM to reach a half-maximal effect with Human alphaherpesvirus 1 (EC50).

(Values after ChEMBL document CHEMBL3877292, “Synthesis and evaluation of novel hybrids β-carboline-4-thiazolidinones as potential antitumor and antiviral agents” (Eur J Med Chem, 2016).)
